Screening data (PubChem)
Sampled rows, rich in hits. Any-hit rate of the full collection: about 1.7%.
SUMO1 PPI mod = modulators of human SUMO1-mediated protein-protein interactions; SUMO1 binding to a labelled peptide, TR-FRET, 1 h; inhibition, % at 20 µM; 0.33% of 360,000 active; in the data active means inhibition above about 37%
Target sequence (P63165 whole entry, looked up): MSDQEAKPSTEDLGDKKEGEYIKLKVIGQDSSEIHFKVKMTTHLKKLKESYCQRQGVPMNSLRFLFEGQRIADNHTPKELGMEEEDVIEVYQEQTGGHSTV
DNMT1 inh = DNMT1 (human) enzyme inhibition | P26358 | DNMT1 molecular beacon, Hinp1I cleavage, fluorescence | inhibition (reported as % activation of signal), % at 10 µM | 0.83% of 360,000 active | AID 588458; in the data active means inhibition above about 50%
Scp1 inh = inhibitors of human Scp-1 phosphatase; Recombinant Scp1, phosphopeptide, malachite green phosphate absorbance; 0.88% of 340,000 active; AID 493091; Q9GZU7; inhibition, % at 20 µM;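 active means inhibition above about 50% at 20 µM, limit read from the data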
Target sequence (Q9GZU7 76-261 limits assumed): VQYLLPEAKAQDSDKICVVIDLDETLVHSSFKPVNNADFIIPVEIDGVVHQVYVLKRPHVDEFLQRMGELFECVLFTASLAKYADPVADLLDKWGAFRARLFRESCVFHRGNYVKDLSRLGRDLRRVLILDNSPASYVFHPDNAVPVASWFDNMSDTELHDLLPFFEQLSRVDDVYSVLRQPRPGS
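Test system: SCP-1 catalytic domain; Buffer or medium: Acidic Tris acetate buffer with magnesium and detergent; Also added: Phosphorylated 17-residue peptide substrate; Compound: single 20 µM dose, 1% DMSO; Schedule: enzyme reaction 45 min at room temperature, colour 5 min, stabilisation 30 min; Signal: Phosphate-binding colour reagent, absorbance read at 630 nm.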
STEP inh = STEP (human) phosphatase inhibition; inhibition, % at 20 µM; 0.25% of 360,000 active; recombinant STEP, OMFP fluorogenic substrate, fluorescence; P54829;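 active means inhibition at 20 µM, scaled per plate between control wells, above about 37%, limit read from the data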
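Measure: Control-normalized % inhibition with plate pattern correction | Test system: STEP phosphatase, cell-free reaction | Medium: pH 6.0 Bis-Tris with DTT and Tween 20 | Technique: Fluorescence, 480/540 nm | Times: Reaction 20 min, ambient temperature | Doses: Single compound dose of 20 µM, 1% DMSO final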
LMPTP inh = LMPTP (human) inhibition; P24666; recombinant LMPTP-A, OMFP fluorogenic substrate, fluorescence intensity; inhibition, % at 20 µM; 0.22% of 360,000 active;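 active means compounds that cut the enzyme signal by at least half of the control window in the single-dose screen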
Target sequence (P24666 whole entry, looked up): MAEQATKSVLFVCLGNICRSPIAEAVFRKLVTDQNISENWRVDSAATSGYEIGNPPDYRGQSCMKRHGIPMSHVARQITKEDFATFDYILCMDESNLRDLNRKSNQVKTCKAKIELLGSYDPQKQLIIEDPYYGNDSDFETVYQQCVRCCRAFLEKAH
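Assay system: LMPTP-A enzyme. Input: 0.625 nM LMPTP-A final. Probe or stimulus: 400 µM OMFP. Compound dosing: single 20 µM dose. Schedule: 50 min dark incubation at room temperature. Detection: fluorescence intensity of OMFP turnover product. Read-out: percent inhibition versus substrate-only and uninhibited controls. Benchmarks: no-enzyme low control, uninhibited high control.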
Of the large screens only hits and unclear results are named; the others gave an inactive call.

CCN1/C(=C/c2ccc3cc(C)ccc3[n+]2CC)Sc2ccc3sccc3c21	SUMO1 PPI mod 103.9, LMPTP inh 84.1
CCOC(=O)c1c(C)[nH]c(C)c1C(=O)COC(=O)c1nn(CC)c(=O)c2ccccc12	none (no result: Scp1 inh)
COc1ccc(-c2c(C(C)=O)c(C)nc3sc4c(=O)[nH]nnc4c23)cc1	none
COc1ccc(CNC2CC(C)N(C)CC2C)cc1OC (centres undefined)	LMPTP inh 53
CN1CCN(c2cc(-c3cccc(C(=O)O)c3)nc3ccnn23)CC1	none (no result: Scp1 inh)
COC(=O)C1=C(COc2ccccc2)NC(=O)NC1c1ccc(Br)cc1 (centres undefined)	SUMO1 PPI mod 75
COc1ccc(NC(=O)c2ccc(CNc3c(N4CCCC4)c(=O)c3=O)cc2)cc1Cl	SUMO1 PPI mod 58.3
COc1cc2c(C#N)c(N3CCOCC3)nc(N)c2c(N)n1	none
CSc1nc(C)c2c(n1)N(c1ccc(C(C)C)cc1)CC2	SUMO1 PPI mod 56.3
CCOC(=O)NC(NC(=O)OCC)C(=O)c1ccc(F)cc1	Scp1 inh 102
CC(C)(C)NC(=O)C(c1cc2ccccc2o1)n1c(=O)c(-c2ccccc2)nc2ccccc21 (centres undefined)	none (no result: DNMT1 inh, Scp1 inh, STEP inh)
CC1CCN(C(=O)COC(=O)c2ccccc2NCCO)CC1	none (no result: Scp1 inh)
CCCCN(C)C(=O)c1sc(=O)n(CC(=O)c2ccccc2OC)c1C	none (no result: Scp1 inh)
O=C(OCCC12CC3CC(CC(C3)C1)C2)c1ccc(NCc2cc(O)ccc2O)cc1	Scp1 inh 70
COc1ccc(-c2nn(-c3ccccc3)cc2C(=O)O)cc1N	none
CN(C)CCNc1ccc(CO)c2sc3ccc(O)cc3c(=O)c12	none
COc1ccc(-c2csc(NC(=S)NC(=O)/C=C/c3ccco3)n2)cc1OC	SUMO1 PPI mod 57.7
O=C(NCc1ccco1)c1ccc(-c2ccc3nccn3c2)cc1	none (no result: Scp1 inh)
CC(C)(C)OC(=O)C[C@H]1C/C=C\C[C@@H](CC(=O)NCCO)C(=O)N[C@H](Cc2ccccc2)COC1=O	none
CCn1cc(C(=O)O)c(=O)c2cnc(N3CCN(C(=S)NC(=O)c4ccccc4)CC3)nc21	LMPTP inh 56
COc1ccc2nc(-n3c(O)c(C4=c5ccccc5=NC4=O)[nH]c3=S)sc2c1	Scp1 inh 85
COC(=O)c1cc(C(=O)N2CCN(c3ccccc3OC)CC2)cc([N+](=O)[O-])c1	none
Nc1ncc2c(n1)CC(c1ccco1)CC2=O (centres undefined)	LMPTP inh 60.2
CCOC(=O)CNS(=O)(=O)c1cc(-c2nn(C)c(=O)c3ccccc23)ccc1C	Scp1 inh 62
CCN(CC)c1ccc2cc(-c3nc4ccccc4[nH]3)c(=O)oc2c1	DNMT1 inh active
Cc1cc(C)n(-c2ccc(C(=O)O)cc2)n1	none
O=C1CSC(=S)N1/N=C/c1ccc(O)c(O)c1O	Scp1 inh 52.9, LMPTP inh 64.9
Cc1cc2[nH]c3c4ccccc4nc(C)c3c2cc1C	LMPTP inh 55
Cc1c(Br)c(O)c(Br)c(O)c1/C=N/n1c(-c2ccccc2)n[nH]c1=S	Scp1 inh 89.7
Cc1ccc(Cl)cc1NC(=S)N(CCCN1CCN(C)CC1)Cc1cccs1	none
COc1cccc(-c2cnc3c(NC(C)=O)cc(-c4ccc(C(=O)N5CCOCC5)cc4)cn23)c1	none (no result: Scp1 inh)
COc1nc(Nc2cccc([N+](=O)[O-])c2)nc(OC)n1	none
CN(C)S(=O)(=O)c1ccc(S(=O)(=O)N2CCCC(C(=O)NC3CCCC3)C2)cc1 (centres undefined)	none
CCC(C)[C@@H](CN)NCC1(c2ccccc2)CC1 (some centres undefined)	SUMO1 PPI mod 37
COc1ccccc1Nc1nnc(SCC(=O)N2CCCC2=O)s1	none
Cc1ccc(S(=O)(=O)/N=C2/C=C(Sc3ncn[nH]3)C(=O)c3ccccc32)cc1	SUMO1 PPI mod 92.8, DNMT1 inh 76.6
Cc1cccc(C)c1NC(=O)CN1C(=O)S/C(=C\c2cccn2C)C1=O	none
CC(Nc1nc(-c2ccccc2)nc2ccccc12)c1ccccc1 (centres undefined)	LMPTP inh 52
CCCCC(Sc1nc(C)c(Cc2ccccc2)c(=O)[nH]1)C(=O)O (centres undefined)	none
Cc1cccc(C)c1N1C(=O)[C@@H]2C(c3ccccc3Cl)=NO[C@@H]2C1=O	none
O=c1ccc2[n+]([O-])c3ccc(O)cc3oc-2c1	DNMT1 inh 57.5
COc1cccc(NC(=O)C2(C)CCN2CCc2ccccc2)c1 (centres undefined)	none (no result: Scp1 inh)
CC1=CC(C)(C)N(C(=O)c2ccccc2)c2ccccc21	none
C#CCN1C(=O)S/C(=C\c2ccc(-c3ccc(C(=O)O)cc3C)o2)C1=O	DNMT1 inh 79.1, Scp1 inh 61.7
CCCCC(=O)Nc1nc(C)c(-c2csc(Nc3cc(Cl)ccc3OC)n2)s1	none
CSc1ccc(C2C(C(=O)c3ccco3)=C(O)C(=O)N2c2nnc(SC)s2)cc1 (centres undefined)	none
CCOC(=O)/C=c1\s/c(=C\c2c(OC)ccc3ccccc23)c(=O)n1CC(=O)NCC1CCCO1 (centres undefined)	none
Cn1c(N)c(N2CCCCC2)c(=O)n(CC(=O)Nc2ccc(Cl)c(Cl)c2)c1=O	SUMO1 PPI mod 56
O=C(NC1CCCC1)c1sc(=S)n2c1[nH]c(=O)c1ccccc12	Scp1 inh 58
Cc1ccc(NC(=O)c2c(C(F)(F)F)nn(C)c2Cl)cc1C	none
COc1ccc(CC(=O)N[C@@H]2c3cc(OC)c(OC)cc3C[C@H]2O)cc1	none
O=C1CC(c2ccc(O)cc2)Oc2cc(O)cc(O)c21 (centres undefined)	none
COCC(C)OC(=O)c1c(N)n(CC(C)C)c2nc3ccccc3nc12 (centres undefined)	SUMO1 PPI mod 41, DNMT1 inh 60
COc1ccc(N2CCN(Cc3cc(=O)oc4cc5c(cc34)CCCC5)CC2)cc1	DNMT1 inh 55.9
O=c1oc2c(O)c(O)cc3c(=O)oc4c(O)c(O)cc1c4c23	SUMO1 PPI mod 94.4, DNMT1 inh 88.5, Scp1 inh 95.8, STEP inh 98.9, LMPTP inh 86.4
NS(=O)(=O)c1ccc(N/N=C/c2ccc(O)cc2O)c([N+](=O)[O-])c1	none
Cc1nc2ccccc2c2oc(C(=O)N3CCN(c4ccc([N+](=O)[O-])cc4)CC3)cc12	SUMO1 PPI mod 50
CCOC(=O)c1ccc(N2CC(O)=C(c3nc4ccccc4c(=O)[nH]3)C2=N)cc1	SUMO1 PPI mod 50
